# From article PMC8612936 (The Lancet. Infectious Diseases, 2021)
# Several values for one entry are separate records, joined by “and”; a condition that tells them apart may be missing. Equal entries are not always repeated. Entries after “also recorded” stand apart in the source; their conditions may differ.
# How the values were obtained:
# [1] = VIS: M5717 whole-blood pharmacokinetics; assay type: in vivo; conditions: human, po
# Summary of the method: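 Healthy malaria-naive adults (18–55 y) were inoculated intravenously with about 2800 viable P falciparum-infected erythrocytes on day −8. On day 1 they took a single oral capsule dose (150, 400 or 800 mg) with 250 mL water after fasting ≥8 h, with no food until 4 h. The test compound was measured in whole blood (LLOQ 1 ng/mL), giving AUC0–∞, apparent terminal t½ and Vz/F.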
# Plasmodium spp = conditions: cited from earlier work
# CYP3A4 = conditions: preclinical studies, no reference given; cited from earlier work
# Plasmodium falciparum [2] = assay: VIS: parasite clearance kinetics and recrudescence; assay type: in vivo; conditions: for PRR48 (95% CI), second phase: cohort estimate
# Summary of the method: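 Volunteers were given about 2800 viable P falciparum-infected erythrocytes intravenously on day −8. Parasitaemia was measured by qPCR of the 18S rRNA gene, twice daily from day 4 after inoculation. A single fasted oral dose (150, 400 or 800 mg) was given when parasitaemia was expected to reach ≥5000 parasites/mL. […] Recrudescence was followed to day 28; artemether–lumefantrine was given on recrudescence or at day 21.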
# [3] = SAD: M5717 whole-blood pharmacokinetics; assay type: in vivo, human; conditions: for Vd/F / half-life / AUC(0-inf) / AUC(0-t): whole blood; for AUC(0-t): SAD 2100 mg oral, N=1
# [4] = Volunteer infection study; assay type: in vivo, human
# Summary of the method: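 Intravenously inoculated, blood-stage P falciparum-infected healthy volunteers received one fasted oral dose (150, 400 or 800 mg). They stayed in the clinic until day 4, then attended outpatient follow-up to day 44.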
# Plasmodium falciparum [5] = conditions: cited from earlier work
# [6] = oral administration of 3–5 mg/kg; cited from earlier work
# [7] = Single ascending dose study; assay type: in vivo, human
# M5717-resistant mutants = conditions: pyronaridine partnered with M5717; cited from earlier work
# [8] = SAD 2100 mg single oral dose, N=1
# [9] = SAD, all 49 participants dosed with M5717
smiles,measurement,setting,value
O=C(NCCN1CCCC1)c1cc(-c2ccc(CN3CCOCC3)cc2)nc2ccc(F)cc12 [M5717],AUC(0-inf),[1]; 150 mg,3100 ng·h/mL
same,Vd/F,[1]; 150 mg,5880 L
same,half-life,[1]; 150 mg,106 h
same,Vd/F,[1]; 400 mg,6530 L
same,half-life,[1]; 400 mg,146 h
same,Vd/F,[1]; 800 mg,8890 L
same,half-life,[1]; 800 mg,193 h
same,Minimum inhibitory concentration (MIC),Plasmodium spp; estimated in mice,3 ng/mL
same,Minimum parasiticidal concentration,Plasmodium spp; estimated in mice,10 ng/mL
same,Lag in antimalarial activity,Plasmodium spp; in vitro and in the mouse efficacy model,24 to 48 h
same,Active or toxic metabolites,CYP3A4,no active or toxic metabolites identified
same,Time of recrudescence after M5717 dosing,"Plasmodium falciparum [2]; VIS 150 mg, individual participants",10 days and 11 days and 19 days
same,Recrudescence incidence,"Plasmodium falciparum [2]; VIS 150 mg, six participants",50%
same,"PRR48 (95% CI), second phase","Plasmodium falciparum [2]; VIS 400 mg single oral dose, N=6",5127 (1006 to 26 132)
same,Time of recrudescence after M5717 dosing,"Plasmodium falciparum [2]; VIS 400 mg, both participants",12 days
same,Recrudescence incidence,"Plasmodium falciparum [2]; VIS 400 mg, eight participants",25%
same,"PRR48 (95% CI), second phase","Plasmodium falciparum [2]; VIS 800 mg single oral dose, N=7",436 (179 to 1061)
same,Recrudescence,"Plasmodium falciparum [2]; VIS 800 mg, up to 21 days after dosing",No recrudescence
same,Duration of initial slow parasite clearance phase,"Plasmodium falciparum [2]; VIS 150, 400, 800 mg",35 to 55 h
same,Parasite clearance following M5717 dosing,"Plasmodium falciparum [2]; VIS 150, 400, 800 mg",all participants
same,Time of peak whole-blood concentration after dosing,"[3]; across dose levels, SAD and VIS",approximately 2 h
same,Time with M5717 concentration at least 3 ng/mL in all participants,[3]; doses of 150 mg and higher,at least 168 h
same,Time with M5717 concentration 10 ng/mL or higher in all participants,[3]; doses of 400 mg or higher,at least 168 h
same,Terminal half-life predicted before the study,"[3]; human, prediction before the study",250 h
same,Vd/F,"[3]; human, oral",5880 to 9510 L
same,half-life,"[3]; human, oral",106 to 193 h
same,half-life,"[3]; human, oral, 200 mg",133 to 145 h
same,AUC(0-inf),"[3]; human, po, 50 mg",997 ng·h/mL
same,Vd/F,"[3]; human, po, 50 mg",7640 L
same,half-life,"[3]; human, po, 50 mg",133 h
same,AUC(0-inf),"[3]; human, po, 100 mg",1710 ng·h/mL
same,Vd/F,"[3]; human, po, 100 mg",8890 L
same,half-life,"[3]; human, po, 100 mg",133 h
same,AUC(0-inf),"[3]; human, po, 200 mg",3500 ng·h/mL
same,Vd/F,"[3]; human, po, 200 mg",9510 L
same,half-life,"[3]; human, po, 200 mg",145 h
same,Vd/F,"[3]; human, po, 400 mg",7100 L
same,half-life,"[3]; human, po, 400 mg",155 h
same,Vd/F,"[3]; human, po, 600 mg",7160 L
same,half-life,"[3]; human, po, 600 mg",181 h
same,Vd/F,"[3]; human, po, 1000 mg",6770 L
same,half-life,"[3]; human, po, 1000 mg",169 h
same,Vd/F,"[3]; human, po, 1250 mg",6830 L
same,half-life,"[3]; human, po, 1250 mg",180 h
same,Vd/F,"[3]; human, po, 1800 mg",7060 L
same,half-life,"[3]; human, po, 1800 mg",181 h
same,AUC(0-inf),"[3]; human, po, 2100 mg",43000 ng·h/mL
same,Vd/F,"[3]; human, po, 2100 mg",7870 L
same,half-life,"[3]; human, po, 2100 mg",140 h
same,AUC(0-t),"[3]; human, po, 2100 mg, AUC0–144h",27200 ng·h/mL
same,AUC(0-t),"[3]; human, po, 2100 mg, AUC0–t",42200 ng·h/mL
same,Any adverse event,[4]; VIS 150 mg single oral dose,6 (100%) n (%)
same,Any adverse event related to study treatment,[4]; VIS 150 mg single oral dose,0 n (%)
same,Moderate adverse event (grade 2),[4]; VIS 150 mg single oral dose,2 (33%) n (%)
same,Moderate adverse event (grade 2) related to study treatment,[4]; VIS 150 mg single oral dose,0 n (%)
same,Severe adverse event (grade 3),[4]; VIS 150 mg single oral dose,0 n (%)
same,Any adverse event,[4]; VIS 400 mg single oral dose,8 (100%) n (%)
same,Moderate adverse event (grade 2),[4]; VIS 400 mg single oral dose,3 (38%) n (%)
same,Moderate adverse event (grade 2) related to study treatment,[4]; VIS 400 mg single oral dose,0 n (%)
same,Severe adverse event (grade 3),[4]; VIS 400 mg single oral dose,0 n (%)
same,Any adverse event,[4]; VIS 800 mg single oral dose,7 (88%) n (%)
same,Any adverse event related to study treatment,[4]; VIS 800 mg single oral dose,0 n (%)
same,Moderate adverse event (grade 2),[4]; VIS 800 mg single oral dose,2 (25%) n (%)
same,Moderate adverse event (grade 2) related to study treatment,[4]; VIS 800 mg single oral dose,0 n (%)
same,Severe adverse event (grade 3),[4]; VIS 800 mg single oral dose,1 (13%) n (%)
same,Participants with at least one adverse event after M5717 dosing,"[4]; VIS, all 22 participants",21 (95%) n (%)
same,Potency against Plasmodium falciparum,Plasmodium falciparum [5],nanomolar potency
same,Half-life in preclinical animal studies,[6],18 to 20 h
same,M5717-related dizziness,[7]; 1800 mg only,three
same,M5717-related blurred vision,[7]; 1800 mg or 2100 mg groups only,four
same,M5717-related oral hypoesthesia,[7]; 1800 mg or 2100 mg groups only,three
same,Any adverse event,[7]; SAD 50 mg single oral dose,6 (100%) n (%)
same,Moderate adverse event (grade 2),[7]; SAD 50 mg single oral dose,1 (17%) n (%)
same,Moderate adverse event (grade 2) related to study treatment,[7]; SAD 50 mg single oral dose,0 n (%)
same,Severe adverse event (grade 3),[7]; SAD 50 mg single oral dose,1 (17%) n (%)
same,Any adverse event,[7]; SAD 100 mg single oral dose,5 (83%) n (%)
same,Moderate adverse event (grade 2),[7]; SAD 100 mg single oral dose,1 (17%) n (%)
same,Moderate adverse event (grade 2) related to study treatment,[7]; SAD 100 mg single oral dose,0 n (%)
same,Severe adverse event (grade 3),[7]; SAD 100 mg single oral dose,0 n (%)
same,Any adverse event,[7]; SAD 200 mg single oral dose,3 (50%) n (%)
same,Moderate adverse event (grade 2),[7]; SAD 200 mg single oral dose,0 n (%)
same,Moderate adverse event (grade 2) related to study treatment,[7]; SAD 200 mg single oral dose,0 n (%)
same,Severe adverse event (grade 3),[7]; SAD 200 mg single oral dose,0 n (%)
same,Any adverse event,[7]; SAD 400 mg single oral dose,4 (67%) n (%)
same,Moderate adverse event (grade 2),[7]; SAD 400 mg single oral dose,0 n (%)
same,Moderate adverse event (grade 2) related to study treatment,[7]; SAD 400 mg single oral dose,0 n (%)
same,Severe adverse event (grade 3),[7]; SAD 400 mg single oral dose,0 n (%)
same,Any adverse event,[7]; SAD 600 mg single oral dose,3 (50%) n (%)
same,Moderate adverse event (grade 2),[7]; SAD 600 mg single oral dose,1 (17%) n (%)
same,Moderate adverse event (grade 2) related to study treatment,[7]; SAD 600 mg single oral dose,0 n (%)
same,Severe adverse event (grade 3),[7]; SAD 600 mg single oral dose,0 n (%)
same,Any adverse event,[7]; SAD 1000 mg single oral dose,4 (67%) n (%)
same,Moderate adverse event (grade 2),[7]; SAD 1000 mg single oral dose,0 n (%)
same,Moderate adverse event (grade 2) related to study treatment,[7]; SAD 1000 mg single oral dose,0 n (%)
same,Severe adverse event (grade 3),[7]; SAD 1000 mg single oral dose,0 n (%)
same,Any adverse event,[7]; SAD 1250 mg single oral dose,5 (83%) n (%)
same,Moderate adverse event (grade 2),[7]; SAD 1250 mg single oral dose,1 (17%) n (%)
same,Moderate adverse event (grade 2) related to study treatment,[7]; SAD 1250 mg single oral dose,1 (17%) n (%)
same,Severe adverse event (grade 3),[7]; SAD 1250 mg single oral dose,0 n (%)
same,Any adverse event,[7]; SAD 1800 mg single oral dose,6 (100%) n (%)
same,Moderate adverse event (grade 2),[7]; SAD 1800 mg single oral dose,0 n (%)
same,Moderate adverse event (grade 2) related to study treatment,[7]; SAD 1800 mg single oral dose,0 n (%)
same,Severe adverse event (grade 3),[7]; SAD 1800 mg single oral dose,0 n (%)
same,Any adverse event,[7]; [8],1 (100%) n (%)
same,Any adverse event related to study treatment,[7]; [8],1 (100%) n (%)
same,Moderate adverse event (grade 2),[7]; [8],1 (100%) n (%)
same,Moderate adverse event (grade 2) related to study treatment,[7]; [8],1 (100%) n (%)
same,Severe adverse event (grade 3),[7]; [8],0 n (%)
same,Serious adverse events,[7]; SAD and VIS,No adverse event was serious; also recorded: No serious adverse events
same,Severity of adverse events related to M5717,[7]; SAD and VIS,mild or moderate
same,"Vital signs, ECGs, clinical laboratory parameters",[7]; SAD and VIS,No dose-related trends
same,Participants with adverse events related to M5717,[7]; [9],12 (24%) n (%)
same,Participants with at least one adverse event,[7]; [9],37 (76%) n (%)
same,Dose up to which M5717 is well tolerated,"[7]; single oral dose, healthy adults",≤ 1250 mg
COc1ccc2nc3cc(Cl)ccc3c(Nc3cc(CN4CCCC4)c(O)c(CN4CCCC4)c3)c2n1 [pyronaridine],Selection of M5717-resistant mutants,M5717-resistant mutants,prevented selection of M5717-resistant mutants
